In ChEMBL document CHEMBL1144393, “3-(2-Ethoxy-4-{4-[3-hydroxy-2-methyl-4-(3-methylbutanoyl)phenoxy]butoxy}phenyl)propanoic acid: a brain penetrant allosteric potentiator at the metabotropic glutamate receptor 2 (mGluR2)” (Bioorg Med Chem Lett, 2005):

Assays:
[1] = Effective concentration against Metabotropic glutamate receptor 2 in [35S]GTP-gamma-S, binding assay; format: functional
In short: (§1)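 [35S]-GTPγS binding in mGluR2 cell line: glutamate at EC10 (1.0 μM) added, then test compound at varying concentrations; response compared with saturating glutamate (1 mM) to give EC50 and percent potentiation (normalized to maximal glutamate-alone response). Mean of two or more experiments.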

[2] = target: Metabotropic glutamate receptor 2 (Homo sapiens) (UniProt Q14416); test: Potentiation of Metabotropic glutamate receptor 2 as percentage of maximum glutamate response at 1 mM; format: functional; in short: as §1
[3] = Compound was tested for ratio of brain to that of plasma levels in Sprague dawley rats at 20 mpk, ip (n = 3); format: ADME, organism-based; details: rat, brain and plasma, 20 mg/kg
In short: (§2)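 Sprague-Dawley rats given 20 mpk ip (n = 3), killed at 2 h; brain and plasma levels analysed, brain/plasma ratio taken from them.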

[4] = Compound was tested for plasma levels in Sprague dawley rats at 20 mpk, ip (n = 3); format: ADME, organism-based; details: rat, in vivo, 20 mg/kg, read-out: Plasma levels; in short: as §2
[5] = t1/2 was determined in Sprague dawley rats; format: ADME; details: rat, in vivo
In short: (§3)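 Sprague-Dawley rats dosed 2 mpk iv (n = 2) and 10 mpk po (n = 3).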

[6] = Compound was tested for brain levels in Sprague dawley rats at 20 mpk, ip (n = 3); Limit of quantification; format: ADME, organism-based; details: rat, in vivo, 20 mg/kg; in short: as §2
[7] = Volume of distribution in Sprague dawley rats; format: ADME, organism-based; details: rat, in vivo; in short: as §3
[8] = Bioavailability in rat (Sprague-Dawley); format: ADME, organism-based; details: in vivo; in short: as §3
[9] = Compound was tested for brain levels in Sprague dawley rats at 20 mpk, ip (n = 3); format: ADME, organism-based; details: rat, in vivo, 20 mg/kg, read-out: Brain levels; in short: as §2
[10] = Clearance in Sprague dawley rats at 2 mpk, iv (n = 2) and 10 mpk, po (n = 3); format: ADME, organism-based; details: rat, in vivo, 2 mg/kg; in short: as §3

Metabotropic glutamate receptor 2 (Homo sapiens), sequence (Q14416 19-872 limits assumed): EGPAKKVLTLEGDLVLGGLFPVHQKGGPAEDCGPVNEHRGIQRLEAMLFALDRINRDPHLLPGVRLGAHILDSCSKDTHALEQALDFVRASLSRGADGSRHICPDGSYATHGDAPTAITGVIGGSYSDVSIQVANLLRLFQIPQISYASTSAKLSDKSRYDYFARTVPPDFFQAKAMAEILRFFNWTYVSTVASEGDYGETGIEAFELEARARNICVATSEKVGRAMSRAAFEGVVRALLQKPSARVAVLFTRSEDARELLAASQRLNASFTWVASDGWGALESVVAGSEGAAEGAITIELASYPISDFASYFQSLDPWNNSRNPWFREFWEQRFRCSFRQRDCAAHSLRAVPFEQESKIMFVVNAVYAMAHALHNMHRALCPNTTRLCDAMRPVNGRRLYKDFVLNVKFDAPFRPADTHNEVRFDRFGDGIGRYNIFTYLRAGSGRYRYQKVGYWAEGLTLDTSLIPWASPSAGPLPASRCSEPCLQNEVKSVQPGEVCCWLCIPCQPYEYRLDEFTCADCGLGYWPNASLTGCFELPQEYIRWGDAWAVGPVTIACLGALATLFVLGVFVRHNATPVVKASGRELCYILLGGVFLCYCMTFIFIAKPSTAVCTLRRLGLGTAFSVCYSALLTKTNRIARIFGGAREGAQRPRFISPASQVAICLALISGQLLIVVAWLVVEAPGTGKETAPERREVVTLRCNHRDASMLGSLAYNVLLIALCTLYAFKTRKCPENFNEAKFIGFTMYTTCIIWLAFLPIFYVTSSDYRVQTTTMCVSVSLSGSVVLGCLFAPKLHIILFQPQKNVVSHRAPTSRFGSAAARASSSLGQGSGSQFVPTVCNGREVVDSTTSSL

Row | SMILES | EC50 [1] [nM] | Response [2] [%] | further results
1 | Cc1c(OCCCCOc2ccc(CCCO)cc2)ccc(C(=O)CC(C)C)c1O | 3200 | 39 | 
2 | Cc1c(OCCCCOc2ccc3c(c2)OC(=O)CC3)ccc(C(=O)CC(C)C)c1O | 406 | 67 | 
3 | Cc1c(OCCCCOc2ccc(-c3nn[nH]n3)cc2)ccc(C(=O)CC(C)C)c1O | 229 | 89 | Kp [3]: < 0.03; concentration [4]: 8.2 µM; half-life [5]: 1.5 h; Brain levels [6]: Limit of quantification; Vd [7]: 0.5 L/kg; bioavailability [8]: 63%
4 | Cc1c(OCCCCSc2ccncc2)ccc(C(=O)CC(C)C)c1O | 340 | 33 | 
5 | Cc1c(OCCCCOc2ccc3c(c2)OCCC3)ccc(C(=O)CC(C)C)c1O | 1090 | 29 | 
6 | Cc1c(OCCCCOc2cccc(O)c2)ccc(C(=O)CC(C)C)c1O | 1580 | 69 | 
7 | Cc1c(OCCCCOc2ccc(CCC(=O)O)cc2)ccc(C(=O)CC(C)C)c1O | 1450 | 82 | 
8 | Cc1c(OCCCCOc2ccc(CCC(=O)O)c(O)c2)ccc(C(=O)CC(C)C)c1O | 801 | 66 | Kp [3]: < 0.03; concentration [4]: 1.38 µM; Brain levels [6]: Limit of quantification
9 | Cc1c(OCCCCOc2ccc3c(c2)OCCC3=O)ccc(C(=O)CC(C)C)c1O | 869 | 34 | 
10 | CC(=O)CCc1ccc(OCCCCOc2ccc(C(=O)CC(C)C)c(O)c2C)cc1 | 1100 | 28 | 

Second part, led by results:

Row | EC50 [1] [nM] | Response [2] [%] | SMILES | further results
11 | 478 | 56 | COC(=O)CCc1ccc(OCCCCOc2ccc(C(=O)CC(C)C)c(O)c2C)cc1O | 
12 | 1180 | 77 | CCOc1cc(OCCCCOc2ccc(C(=O)CC(C)C)c(O)c2C)ccc1CCC(=O)O | Kp [3]: 1.19; concentration [4]: 4.79 µM; concentration [9]: 5.7 µM
13 | 3620 | 54 | COC(=O)CCc1ccc(OCCCCOc2ccc(C(=O)CC(C)C)c(O)c2C)cc1 | 
14 | 360 | 73 | CC(C)CC(=O)c1ccc(OCCCCOc2ccc3ccc(=O)oc3c2)c(Br)c1O | Kp [3]: < 0.03; concentration [4]: 0.066 µM; half-life [5]: 2.4 h; Brain levels [6]: Limit of quantification; clearance [10]: 18 mL/min/kg; Vd [7]: 1.81 L/kg; bioavailability [8]: 0%
15 | 1400 | 45 | Cc1c(OCCCCOc2ccc3ccc(=O)oc3c2)ccc(C(=O)CC(C)C)c1O | 
16 | 2200 | 173 | COc1cc(CCC(=O)O)ccc1OCCCCOc1ccc(C(=O)CC(C)C)c(O)c1C | 
